The record followed here is ChEMBL document CHEMBL1240480, “Design, synthesis and biological evaluation of L-dopa amide derivatives as potential prodrugs for the treatment of Parkinson's disease” (Eur J Med Chem, 2010).

Series [1] deals with Rattus norvegicus. The experiment in a line: Antiparkinsonian activity in 6-hydroxydopamine lesioned Wistar rat assessed as number of rotation per 10 mins at 16.53 mg/kg, ip. The series is classed as functional. The following applies: route intraperitoneal. The method in brief:
(§1)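 Rotometer assay in unilaterally 6-OHDA-lesioned male Wistar rats (apomorphine-confirmed, >6 turns/min). Benserazide 10 mg/kg was given, followed by compound at 63.4 µmol/kg ip or po in saline (n=4–8 per treatment). Rotations were recorded per 10 min for 240 min. Peak (maximum) rotations per 10 min were taken and expressed relative to L-dopa.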

The test system of series [2] is Rattus norvegicus. The experiment in a line: Antiparkinsonian activity in 6-hydroxydopamine lesioned Wistar rat assessed as number of rotation per 10 mins at 16.53 mg/kg, po. The series is classed as functional. A digest of the protocol:
as §1

Series [3] concerns Rattus norvegicus. The experiment in a line: Antiparkinsonian activity in 6-hydroxydopamine lesioned Wistar rat assessed as area under curve measured as number of rotation per 10 mins at 16.53 mg/kg, po. The series is classed as functional. A digest of the protocol: (§2)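 Male Wistar rats were given desipramine (25 mg/kg ip) and then a unilateral 6-OHDA injection (8 µg free base) into the left medial forebrain bundle. Lesions were confirmed ≥2 weeks later by apomorphine (0.5 mg/kg sc), accepting rats with >6 turns/min. Rats (n=4–8) received benserazide 10 mg/kg and 30 min basal recording, then drug at 63.4 µmol/kg ip or po in saline. Contraversive rotations were counted per 10 min over 240 min. AUC was calculated and expressed as % of the L-dopa effect.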

The subject of series [4] is Rattus norvegicus. Description: Antiparkinsonian activity in 6-hydroxydopamine lesioned Wistar rat assessed as area under curve measured as number of rotation per 10 mins at 16.53 mg/kg, ip. The note with it: route intraperitoneal. The series is classed as functional. A digest of the protocol: as §2
Series [5] relates to Rattus norvegicus. The experiment in a line: Antiparkinsonian activity in 6-hydroxydopamine lesioned Wistar rat assessed as duration of rotation per 10 mins at 16.53 mg/kg, po. The series is classed as functional. The method in brief: (§3)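 The 6-OHDA-lesioned male Wistar rats were apomorphine-screened (>6 turns/min) and given benserazide 10 mg/kg, then a saline-vehicle dose of 63.4 µmol/kg ip or po (n=4–8). Rotations were counted per 10 min for 4 h. Duration of activity was the time turning >10 turns per 10 min, expressed as % of the L-dopa effect.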

For series [6], the system named is Rattus norvegicus. The experiment in a line: Antiparkinsonian activity in 6-hydroxydopamine lesioned Wistar rat assessed as duration of rotation per 10 mins at 16.53 mg/kg, ip. The note with it: route intraperitoneal. The series is classed as functional. The method in brief:
as §3

In series [7] the test system is Rattus norvegicus. The experiment in a line: Antiparkinsonian activity in 6-hydroxydopamine lesioned Wistar rat assessed as number of rotation per 10 mins at 20.1 mg/kg, ip. The series is classed as functional. The following applies: route intraperitoneal. A digest of the protocol:
as §1

In series [8] the test system is Rattus norvegicus. Description: Antiparkinsonian activity in 6-hydroxydopamine lesioned Wistar rat assessed as number of rotation per 10 mins at 20.1 mg/kg, po. The series is classed as functional. The method in brief:
as §1

Series [9] deals with Rattus norvegicus. The experiment in a line: Antiparkinsonian activity in 6-hydroxydopamine lesioned Wistar rat assessed as area under curve measured as number of rotation per 10 mins at 20.1 mg/kg, po. The series is classed as functional. A digest of the protocol: as §2
Series [10] concerns Rattus norvegicus. The experiment in a line: Antiparkinsonian activity in 6-hydroxydopamine lesioned Wistar rat assessed as area under curve measured as number of rotation per 10 mins at 20.1 mg/kg, ip. The series is classed as functional. The following applies: route intraperitoneal. A digest of the protocol: as §2
Series [11] has as its system Rattus norvegicus. Description: Antiparkinsonian activity in 6-hydroxydopamine lesioned Wistar rat assessed as duration of rotation per 10 mins at 20.1 mg/kg, po. The series is classed as functional. A digest of the protocol:
as §3

Series [12] relates to Rattus norvegicus. Description: Antiparkinsonian activity in 6-hydroxydopamine lesioned Wistar rat assessed as duration of rotation per 10 mins at 20.1 mg/kg, ip. The series is classed as functional. The note with it: route intraperitoneal. The method in brief: as §3
For series [13], the system named is Rattus norvegicus. Description: Cmax in Wistar rat at 20.1 mg/kg, po assessed as L-dopa level. The series is classed as ADME, organism-based. Details: dose 20.1 mg/kg, route oral. The note with it: in vivo. A digest of the protocol:
(§4)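 Naïve male Wistar rats (250–500 g), fasted overnight, dosed orally in 0.9% saline with benserazide (10 mg/kg) at dose equivalent to 12.5 mg/kg L-dopa. Heparinised tail-vein blood at various times; plasma extracted with 20% TFA in 10 mM metabisulphite with warfarin internal standard; L-dopa quantified by LC-MS/MS (positive ESI) against plasma standard curve 0.39–50 µM.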

The test system of series [14] is Rattus norvegicus. The experiment in a line: Apparent half life in Wistar rat at 20.1 mg/kg, po assessed as L-dopa level. The arrangement: dose 20.1 mg/kg, route oral. The series is classed as ADME, organism-based. The following applies: in vivo. A digest of the protocol: as §4
Series [15] has as its system Rattus norvegicus. Description: AUC (0 to 4 hrs) in Wistar rat at 20.1 mg/kg, po assessed as L-dopa level. The series is classed as ADME, organism-based, Plasma. The arrangement: time < 4 hr, dose 20.1 mg/kg, route oral. The note with it: in vivo. The method in brief:
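Naïve male Wistar rats (250–500 g), fasted overnight, dosed with compound in 0.9% saline together with benserazide (10 mg/kg), at a dose molar-equivalent to 12.5 mg/kg L-dopa. Heparinised tail-vein blood was sampled at intervals and the plasma stored at −80 °C. L-dopa was extracted with 20% TFA/10 mM metabisulphite plus warfarin internal standard and quantified by LC-MS/MS (positive ESI) against plasma standard curves.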

The subject of series [16] is Rattus norvegicus. The experiment in a line: Antiparkinsonian activity in 6-hydroxydopamine lesioned Wistar rat assessed as duration of rotation per 10 mins at 12.5 mg/kg, ip. The series is classed as functional. The following applies: route intraperitoneal. The method in brief: as §3
Series [17] relates to Rattus norvegicus. Description: Antiparkinsonian activity in 6-hydroxydopamine lesioned Wistar rat assessed as duration of rotation per 10 mins at 12.5 mg/kg, po. The series is classed as functional. The method in brief: as §3
For series [18], the system named is Rattus norvegicus. The experiment in a line: Antiparkinsonian activity in 6-hydroxydopamine lesioned Wistar rat assessed as number of rotation per 10 mins at 12.5 mg/kg, ip. The series is classed as functional. The following applies: route intraperitoneal. The method in brief:
as §1

Series [19] concerns Rattus norvegicus. Description: Antiparkinsonian activity in 6-hydroxydopamine lesioned Wistar rat assessed as number of rotation per 10 mins at 12.5 mg/kg, po. The series is classed as functional. A digest of the protocol: as §1
Series [20] has as its system Rattus norvegicus. Description: Antiparkinsonian activity in 6-hydroxydopamine lesioned Wistar rat assessed as area under curve measured as number of rotation per 10 mins at 12.5 mg/kg, po. The series is classed as functional. The method in brief:
as §2

Series [21] deals with Rattus norvegicus. Description: Antiparkinsonian activity in 6-hydroxydopamine lesioned Wistar rat assessed as area under curve measured as number of rotation per 10 mins at 12.5 mg/kg, ip. The note with it: route intraperitoneal. The series is classed as functional. A digest of the protocol: as §2
Series [22] concerns Rattus norvegicus. The experiment in a line: Antiparkinsonian activity in 6-hydroxydopamine lesioned Wistar rat assessed as duration of rotation per 10 mins at 15.64 mg/kg, po. The series is classed as functional. The method in brief:
as §3

The test system of series [23] is Rattus norvegicus. The experiment in a line: Antiparkinsonian activity in 6-hydroxydopamine lesioned Wistar rat assessed as number of rotation per 10 mins at 15.64 mg/kg, ip. The series is classed as functional. The following applies: route intraperitoneal. A digest of the protocol: as §1
Series [24] deals with Rattus norvegicus. Description: Antiparkinsonian activity in 6-hydroxydopamine lesioned Wistar rat assessed as number of rotation per 10 mins at 15.64 mg/kg, po. The series is classed as functional. A digest of the protocol:
as §1

The subject of series [25] is Rattus norvegicus. The experiment in a line: Antiparkinsonian activity in 6-hydroxydopamine lesioned Wistar rat assessed as area under curve measured as number of rotation per 10 mins at 15.64 mg/kg, po. The series is classed as functional. A digest of the protocol: as §2
Series [26] relates to Rattus norvegicus. Description: Antiparkinsonian activity in 6-hydroxydopamine lesioned Wistar rat assessed as area under curve measured as number of rotation per 10 mins at 15.64 mg/kg, ip. The series is classed as functional. The following applies: route intraperitoneal. A digest of the protocol:
as §2

In series [27] the test system is Rattus norvegicus. The experiment in a line: Antiparkinsonian activity in 6-hydroxydopamine lesioned Wistar rat assessed as duration of rotation per 10 mins at 15.64 mg/kg, ip. The following applies: route intraperitoneal. The series is classed as functional. The method in brief: as §3
The test system of series [28] is Rattus norvegicus. The experiment in a line: Antiparkinsonian activity in 6-hydroxydopamine lesioned Wistar rat assessed as number of rotation per 10 mins at 21.35 mg/kg, ip. The series is classed as functional. The note with it: route intraperitoneal.
Series [29] relates to Rattus norvegicus. Description: Antiparkinsonian activity in 6-hydroxydopamine lesioned Wistar rat assessed as number of rotation per 10 mins at 21.35 mg/kg, po. The series is classed as functional.
For series [30], the system named is Rattus norvegicus. Description: Antiparkinsonian activity in 6-hydroxydopamine lesioned Wistar rat assessed as area under curve measured as number of rotation per 10 mins at 21.35 mg/kg, po. The series is classed as functional. The method in brief:
as §2

For series [31], the system named is Rattus norvegicus. Description: Antiparkinsonian activity in 6-hydroxydopamine lesioned Wistar rat assessed as area under curve measured as number of rotation per 10 mins at 21.35 mg/kg, ip. The series is classed as functional. The note with it: route intraperitoneal. A digest of the protocol: as §2
Series [32] has as its system Rattus norvegicus. Description: Antiparkinsonian activity in 6-hydroxydopamine lesioned Wistar rat assessed as duration of rotation per 10 mins at 21.35 mg/kg, po. The series is classed as functional. A digest of the protocol: as §3
For series [33], the system named is Rattus norvegicus. Description: Antiparkinsonian activity in 6-hydroxydopamine lesioned Wistar rat assessed as duration of rotation per 10 mins at 21.35 mg/kg, ip. The series is classed as functional. The following applies: route intraperitoneal. The method in brief:
as §3

For series [34], the system named is Rattus norvegicus. Description: Antiparkinsonian activity in 6-hydroxydopamine lesioned Wistar rat assessed as number of rotation per 10 mins at 21.81 mg/kg, po. The series is classed as functional.
Series [35] concerns Rattus norvegicus. The experiment in a line: Antiparkinsonian activity in 6-hydroxydopamine lesioned Wistar rat assessed as area under curve measured as number of rotation per 10 mins at 21.81 mg/kg, po. The series is classed as functional. The method in brief:
as §2

In series [36] the test system is Rattus norvegicus. Description: Antiparkinsonian activity in 6-hydroxydopamine lesioned Wistar rat assessed as duration of rotation per 10 mins at 21.81 mg/kg, po. The series is classed as functional. A digest of the protocol:
as §3

Each structure is given as a SMILES string.

For `CCNC(=O)[C@@H](N)Cc1ccc(O)c(O)c1.Cl`, the Activity in the series with Rattus norvegicus [1] is 40; with Rattus norvegicus [2] it was 39; in the series with Rattus norvegicus [3] it was 324; in the series with Rattus norvegicus [4] it was 117. For the same compound, the Time in the series on Rattus norvegicus [5] is recorded as 39 min; in the series on Rattus norvegicus [6], 18 min.

As a reminder, the Cmax is the highest concentration seen after dosing. Usually AUC stands for concentration integrated over time. In the case of `CC(=O)Oc1ccc(C[C@H](N)C(N)=O)cc1OC(C)=O.Cl`, the Activity in the series on Rattus norvegicus [7] is listed as 69; with Rattus norvegicus [8], 107; in the series with Rattus norvegicus [9], 1085; in the series on Rattus norvegicus [10], 838. The Time in the series with Rattus norvegicus [11] came out at 147 min; in the series on Rattus norvegicus [12], 140 min. The Cmax with Rattus norvegicus [13] worked out at 1746 ng/mL. In addition, the t1/2 in the series on Rattus norvegicus [14] was determined as 1.62 h. Also, the AUC with Rattus norvegicus [15] was 245 µg·min/mL.

Consider `N[C@@H](Cc1ccc(O)c(O)c1)C(=O)O` [LEVODOPA], for which the Time turned out to be 160 min in the series on Rattus norvegicus [16] and 119 min in the series with Rattus norvegicus [17]. The Activity was determined as 104 in the series with Rattus norvegicus [18], 71 in the series on Rattus norvegicus [19], 522 with Rattus norvegicus [20] and 1021 in the series with Rattus norvegicus [21].

Take `CNC(=O)[C@@H](N)Cc1ccc(O)c(O)c1.Cl`: the Time with Rattus norvegicus [22] was 10 min; in the series with Rattus norvegicus [27], 0 min. Further, the Activity with Rattus norvegicus [23] turned out to be 2; with Rattus norvegicus [24], 5; in the series on Rattus norvegicus [25] it was 29; in the series on Rattus norvegicus [26] it was 16.

Turning to `Cl.N[C@@H](Cc1ccc(O)c(O)c1)C(=O)NCCc1ccccc1`, the Activity with Rattus norvegicus [28] was determined as 124; in the series with Rattus norvegicus [29], 17; in the series on Rattus norvegicus [30] it was 94; with Rattus norvegicus [31], 825. Also, the Time in the series with Rattus norvegicus [32] is reported as 30 min; in the series on Rattus norvegicus [33], 124 min.

Regarding `CC(=O)Oc1ccc(C[C@H](N)C(=O)N(C)C)cc1OC(C)=O.Cl`, the values for the Activity in the series with Rattus norvegicus [34] and in the series on Rattus norvegicus [35] were 1 and 26, respectively. The Time in the series on Rattus norvegicus [36] came out at 0 min.
